Laboratory results: ChEMBL document CHEMBL4819012, “Discovery of novel 2-aryl-3-sulfonamido-pyridines (HoAns) as microtubule polymerization inhibitors with potent antitumor activities” (Eur J Med Chem, 2021)
One block for each molecule: values may come before it. Calls of active or inactive are those of the source. No cut-off for these calls is given here.

Experiments:
MCF7 = test: Antiproliferative activity against human MCF7 cells assessed as cell viability at 10 uM measured after 72 hrs by MTS method; assay type: functional; conditions: read-out: Activity
How it was run: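 Single-concentration screen at 10 µM for 72 h. Log-phase cells plated at 5×10^3–6×10^3 per well for 24 h before dosing, five replicate wells. Viability measured by MTS: 10% MTS in fresh medium, 30 min or more at 37 °C in dark, absorbance 490 nm.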

PLC-PRF-5 = test: Antiproliferative activity against human PLC-PRF-5 cells assessed as cell viability measured after 72 hrs by MTS method; assay type: functional, cell-based; conditions: PLC-PRF-5, 72 h
How it was run: (§1)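 Log-phase cells plated at 5×10^3–6×10^3 per well for 24 h, then given graded compound concentrations in fresh medium for 72 h, five replicate wells. Medium replaced with medium containing 10% MTS, 30 min or more at 37 °C in dark; OD 490 nm read. IC50 by nonlinear regression; mean ± SD of at least three experiments.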

[1] = Antiproliferative activity against human HCCLM3 cells assessed as cell viability measured after 72 hrs by MTS method; assay type: functional, cell-based; conditions: HCCLM3, 72 h; how it was run: as §1
BT-474 = test: Antiproliferative activity against human BT-474 cells assessed as cell viability measured after 72 hrs by MTS method; assay type: functional, cell-based; conditions: BT-474, 72 h; how it was run: as §1
SK-BR-3 = test: Antiproliferative activity against human SK-BR-3 cells assessed as cell viability measured after 72 hrs by MTS method; assay type: functional, cell-based; conditions: SK-BR-3, 72 h; how it was run: as §1
RKO = test: Antiproliferative activity against human RKO cells assessed as cell viability measured after 72 hrs by MTS method; assay type: functional, cell-based; how it was run: as §1
SW-620 = test: Antiproliferative activity against human SW-620 cells assessed as cell viability measured after 72 hrs by MTS method; assay type: functional, cell-based; conditions: SW-620, 72 h; how it was run: as §1
SW480 = test: Antiproliferative activity against human SW480 cells assessed as cell viability measured after 72 hrs by MTS method; assay type: functional, cell-based; conditions: SW480, 72 h; how it was run: as §1
A549 = test: Antiproliferative activity against human A549 cells assessed as cell viability measured after 72 hrs by MTS method; assay type: functional, cell-based; conditions: A549, 72 h; how it was run: as §1
NCI-H460 = test: Antiproliferative activity against human NCI-H460 cells assessed as cell viability measured after 72 hrs by MTS method; assay type: functional, cell-based; conditions: NCI-H460, 72 h; how it was run: as §1
PANC-1 = test: Antiproliferative activity against human PANC-1 cells assessed as cell viability measured after 72 hrs by MTS method; assay type: functional, cell-based; conditions: PANC-1, 72 h; how it was run: as §1
Sus scrofa = organism: Sus scrofa; test: Inhibition of pig tubulin polymerization at 10 uM measured every minute for 60 mins by microplate reader method
How it was run: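 Kit assay with porcine tubulin (>97% pure) at 4 mg/mL in PIPES 80 mM, MgCl2 2 mM, EGTA 0.5 mM, pH 6.9, with GTP. Compound at 10 μM final (from 100 μM working solution) preincubated 5 min at 37 °C in a prewarmed plate before cold tubulin mix is added. A340 read every minute for 60 min at 37 °C.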

Tubulin (Homo sapiens) [2] = target: T1, Tubulin (Homo sapiens) (UniProt P68371+Q9H4B7+P0DPH7+P68366+Q13509+Q71U36+P04350+Q3ZCM7+P07437+P68363+Q9BQE3+Q6PEY2+Q13885+Q9BVA1+Q9BUF5); test: Inhibition of tubulin polymerization in human RKO cells assessed as fragmentation of microtubule at 1 uM measured 24 hrs by DAPI staining based immunoflourescence assay; assay type: cell-based
How it was run: (§2)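 RKO cells on coverslips (2.5×10^5 per well) incubated overnight, then treated for 24 h at 0.5 or 1 μM, DMSO, or 1 μM comparators. Fixed in cold methanol 10 min, permeabilized with 0.25% Triton X-100, blocked in 1% BSA at 4 °C overnight. Stained with anti-β-tubulin (1:100, 2 h RT) and Alexa Fluor 594 secondary (1:500, 1 h), nuclei with DAPI; imaged by fluorescence microscopy.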

Tubulin (Homo sapiens) [3] = target: T1, Tubulin (Homo sapiens); test: Inhibition of tubulin polymerization in human RKO cells assessed as morphology changed to fusiform at 1 uM measured 24 hrs by DAPI staining based immunoflourescence assay; assay type: cell-based; conditions: in the assay text read “changed to round from fusiform” for “changed to fusiform”; how it was run: as §2

Compound: COc1ccc(S(=O)(=O)N(c2cccnc2-c2ccc(OC)cc2OC)S(=O)(=O)c2ccc(OC)cc2)cc1
- viability at 10 µM (MCF7): > 70%

Compound: COc1ccc(S(=O)(=O)Nc2cccnc2-c2cccc(O)c2)cc1
- viability at 10 µM (MCF7): > 70%

Compound: COc1ccc(S(=O)(=O)Nc2cccnc2-c2cc(OC)c(OC)c(OC)c2)cc1
- viability at 10 µM (MCF7): > 70%

- IC50 (BT-474): > 10 µM
- IC50 (SK-BR-3): > 10 µM
- IC50 (SW-620): 7.89 µM
- IC50 (SW480): > 10 µM
- IC50 (A549): > 10 µM
- IC50 (NCI-H460): > 10 µM
- IC50 (PANC-1): > 10 µM
Compound: COc1ccc(S(=O)(=O)Nc2cccnc2-c2ccccc2)cc1
- IC50 (PLC-PRF-5): > 10 µM
- IC50 [1]: > 10 µM
- IC50 (RKO): 4.32 µM

Compound: COc1ccc(S(=O)(=O)N(c2cccnc2-c2ccc3c(c2)OCO3)S(=O)(=O)c2ccc(OC)cc2)cc1
- viability at 10 µM (MCF7): > 70%

- IC50 (PANC-1): 10 µM
Compound: N#Cc1ccc(-c2ncccc2NS(=O)(=O)c2ccc3ccccc3c2)cc1F
- IC50 [1]: 8.87 µM
- IC50 (RKO): 2.92 µM

Compound: COc1ccc(S(=O)(=O)Nc2cccnc2-c2cc(OC)cc(OC)c2)cc1
- viability at 10 µM (MCF7): > 70%

- IC50 (PANC-1): > 10 µM
Compound: N#Cc1ccc(-c2ncccc2NS(=O)(=O)c2ccc(OC(F)(F)F)cc2)cc1F
- IC50 [1]: > 10 µM
- IC50 (RKO): > 10 µM

- IC50 (PANC-1): > 10 µM
Compound: N#Cc1ccc(-c2ncccc2NS(=O)(=O)c2ccc(C(F)(F)F)cc2)cc1F
- IC50 [1]: > 10 µM
- IC50 (RKO): > 10 µM

Compound: COc1ccc(S(=O)(=O)Nc2cccnc2-c2cccc([N+](=O)[O-])c2)cc1
- viability at 10 µM (MCF7): > 70%

Compound: COc1ccc(S(=O)(=O)Nc2cccnc2-c2ccnnc2)cc1
- viability at 10 µM (MCF7): > 70%

- IC50 (PANC-1): > 10 µM
Compound: N#Cc1ccc(-c2ncccc2NS(=O)(=O)c2ccc(Br)cc2)cc1F
- viability at 10 µM (MCF7): > 70%
- IC50 [1]: > 10 µM
- IC50 (RKO): > 10 µM

Compound: COc1ccc(-c2ncccc2NS(=O)(=O)c2ccc(OC)cc2)cc1
- viability at 10 µM (MCF7): > 70%

Compound: COc1ccc(S(=O)(=O)Nc2cccnc2-c2cccc(OC)c2OC)cc1
- viability at 10 µM (MCF7): > 70%

Compound: COc1ccc(S(=O)(=O)Nc2cccnc2-c2ccccc2OC)cc1
- viability at 10 µM (MCF7): > 70%

Compound: COc1ccc(S(=O)(=O)N(c2cccnc2-c2cc(OC)ccc2OC)S(=O)(=O)c2ccc(OC)cc2)cc1
- viability at 10 µM (MCF7): > 70%

Compound: COc1ccc(S(=O)(=O)Nc2cccnc2-c2cccnc2)cc1
- viability at 10 µM (MCF7): > 70%

Compound: COc1ccc(S(=O)(=O)Nc2cccnc2-c2ccc(OCc3ccccc3)cc2)cc1
- viability at 10 µM (MCF7): > 70%

Compound: C=CCc1ccc(O)c(-c2ccc(O)c(CC=C)c2)c1 [HONOKIOL]
- viability at 10 µM (MCF7): > 70%

Compound: COc1ccc(S(=O)(=O)Nc2cccnc2-c2c(OC)cccc2OC)cc1
- viability at 10 µM (MCF7): > 70%

- IC50 (BT-474): > 10 µM
- IC50 (SK-BR-3): 6.31 µM
- IC50 (SW-620): 3.62 µM
- IC50 (SW480): 3.85 µM
- IC50 (A549): > 10 µM
- IC50 (NCI-H460): > 10 µM
- IC50 (PANC-1): 7.19 µM
Compound: COc1ccc(S(=O)(=O)Nc2cccnc2-c2ccc([N+](=O)[O-])cc2)cc1
- IC50 (PLC-PRF-5): 5.3 µM
- IC50 [1]: 7.6 µM
- IC50 (RKO): 1.4 µM

Compound: COc1ccc(S(=O)(=O)Nc2cccnc2-c2ccccc2O)cc1
- viability at 10 µM (MCF7): > 70%

Compound: COc1ccc(S(=O)(=O)Nc2cccnc2-c2ccc(N)cc2)cc1
- viability at 10 µM (MCF7): > 70%

- IC50 (BT-474): 1.34 µM
- IC50 (SK-BR-3): 0.746 µM
- IC50 (SW-620): 0.607 µM
- IC50 (SW480): 0.204 µM
- IC50 (A549): 2.46 µM
- IC50 (NCI-H460): 1.5 µM
- IC50 (PANC-1): 1.09 µM
Compound: COc1ccc(S(=O)(=O)Nc2cccnc2-c2ccc(C#N)cc2)cc1
- IC50 (PLC-PRF-5): 0.816 µM
- IC50 [1]: 0.747 µM
- IC50 (RKO): 0.259 µM

Compound: COc1ccc(S(=O)(=O)N(c2cccnc2-c2cccc(OC)c2OC)S(=O)(=O)c2ccc(OC)cc2)cc1
- viability at 10 µM (MCF7): > 70%

Compound: COc1ccc(S(=O)(=O)Nc2cccnc2-c2ccc(O)cc2)cc1
- viability at 10 µM (MCF7): > 70%

Compound: COc1ccc(S(=O)(=O)Nc2cccnc2-c2cccc(OC)c2)cc1
- viability at 10 µM (MCF7): > 70%

- IC50 (PANC-1): > 10 µM
Compound: N#Cc1ccc(-c2ncccc2NS(=O)(=O)c2ccccc2)cc1F
- IC50 [1]: > 10 µM
- IC50 (RKO): > 10 µM

Compound: COc1ccc(S(=O)(=O)Nc2cccnc2-c2ccc3c(c2)OCO3)cc1
- viability at 10 µM (MCF7): > 70%

Compound: COc1ccc(S(=O)(=O)Nc2cccnc2-c2cccc3c2oc2ccccc23)cc1
- viability at 10 µM (MCF7): > 70%

- inhibition (Sus scrofa): inactive
- inhibition (Tubulin (Homo sapiens) [2]): inactive
- inhibition (Tubulin (Homo sapiens) [3]): inactive
Compound: CC(=O)O[C@H]1C(=O)[C@@]2(C)[C@H]([C@H](OC(=O)c3ccccc3)[C@]3(O)C[C@H](OC(=O)[C@H](O)[C@@H](NC(=O)c4ccccc4)c4ccccc4)C(C)=C1C3(C)C)[C@]1(OC(C)=O)CO[C@@H]1C[C@@H]2O

- IC50 (PANC-1): > 10 µM
Compound: N#Cc1ccc(-c2ncccc2NS(=O)(=O)c2ccc(Cl)cc2)cc1F
- viability at 10 µM (MCF7): > 70%
- IC50 [1]: > 10 µM
- IC50 (RKO): > 10 µM

- IC50 (PANC-1): > 10 µM
Compound: Cc1ccc(S(=O)(=O)Nc2cccnc2-c2ccc(C#N)c(F)c2)cc1
- viability at 10 µM (MCF7): > 70%
- IC50 [1]: > 10 µM
- IC50 (RKO): 9.21 µM

Compound: COc1ccc(S(=O)(=O)Nc2cccnc2-c2ccc(OC)cc2OC)cc1
- viability at 10 µM (MCF7): > 70%

- IC50 (BT-474): > 10 µM
- IC50 (SK-BR-3): > 10 µM
- IC50 (SW-620): 6.82 µM
- IC50 (SW480): 9.21 µM
- IC50 (A549): > 10 µM
- IC50 (NCI-H460): > 10 µM
- IC50 (PANC-1): > 10 µM
Compound: COc1ccc(S(=O)(=O)Nc2cccnc2-c2ccc(C(F)(F)F)cc2)cc1
- IC50 (PLC-PRF-5): > 10 µM
- IC50 [1]: > 10 µM
- IC50 (RKO): 4.05 µM

Compound: COc1ccc(S(=O)(=O)Nc2cccnc2-c2cccc(C#N)c2)cc1
- viability at 10 µM (MCF7): > 70%

- IC50 (PANC-1): > 10 µM
Compound: COc1ccc(S(=O)(=O)Nc2cccnc2-c2ccc(C#N)c(F)c2)cc1OC
- IC50 [1]: > 10 µM
- IC50 (RKO): > 10 µM

Compound: COc1ccc(S(=O)(=O)Nc2cccnc2-c2ccc(OC)c(OC)c2)cc1
- viability at 10 µM (MCF7): > 70%

Compound: COc1ccc(S(=O)(=O)Nc2cccnc2-c2cccc(N)c2)cc1
- viability at 10 µM (MCF7): > 70%

Compound: COc1ccc(S(=O)(=O)Nc2cccnc2-c2ccncc2)cc1
- viability at 10 µM (MCF7): > 70%

Compound: COc1ccc(S(=O)(=O)Nc2cccnc2-c2cc(OC)ccc2OC)cc1
- viability at 10 µM (MCF7): > 70%
